In brackets after ≈: the same amount, converted by molar mass.
Assays:
[1] = tested on: Escherichia coli; test: Antimicrobial activity against Escherichia coli ATCC 25922 after 20 to 24 hrs; type: functional
In short: (§1)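 Broth microdilution in duplicate; compound in 2.5% DMSO in water, overnight culture added to a final inoculum of about 10^2-10^3 CFU/well. Growth read as A595 after 20-24 h at 37°C, relative to a no-compound well. MIC reported as a range: complete inhibition at the higher concentration, viable cells at the lower. Ampicillin and tetracycline are the positive controls.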

[2] = tested on: Staphylococcus aureus; test: Antimicrobial activity against Staphylococcus aureus ATCC 13709 after 20 to 24 hrs; type: functional; in short: as §1

Compound	MIC [1] [µg/mL]	MIC [2] [µg/mL]
COc1ccc(CCNCCO[C@H]2[C@H](O[C@@H]3[C@@H](O)[C@H](N)C[C@H](N)[C@H]3O[C@H]3O[C@H](CO)[C@@H](O)[C@H](O)[C@H]3N)O[C@H](CO)[C@H]2O[C@H]2O[C@@H](CN)[C@@H](O)[C@H](O)[C@H]2N)cc1	5 (≈ 6.31 µM)	< 0.6
NC[C@@H]1O[C@H](O[C@H]2[C@@H](OCCNCCC3CC4CCC3C4)[C@H](O[C@@H]3[C@@H](O)[C@H](N)C[C@H](N)[C@H]3O[C@H]3O[C@H](CO)[C@@H](O)[C@H](O)[C@H]3N)O[C@@H]2CO)[C@H](N)[C@@H](O)[C@@H]1O (some centres not stated)	> 10	5 (≈ 6.4 µM)
NC[C@@H]1O[C@H](O[C@H]2[C@@H](OCCNc3ccccn3)[C@H](O[C@@H]3[C@@H](O)[C@H](N)C[C@H](N)[C@H]3O[C@H]3O[C@H](CO)[C@@H](O)[C@H](O)[C@H]3N)O[C@@H]2CO)[C@H](N)[C@@H](O)[C@@H]1O	12 (≈ 16.3 µM)	2 (≈ 2.72 µM)
NC[C@@H]1O[C@H](O[C@H]2[C@@H](OCCNc3cccc(O)c3)[C@H](O[C@@H]3[C@@H](O)[C@H](N)C[C@H](N)[C@H]3O[C@H]3O[C@H](CO)[C@@H](O)[C@H](O)[C@H]3N)O[C@@H]2CO)[C@H](N)[C@@H](O)[C@@H]1O	12 (≈ 16 µM)	2 (≈ 2.66 µM)
NC[C@@H]1O[C@H](O[C@H]2[C@@H](OCCCCCc3ccccc3)[C@H](O[C@@H]3[C@@H](O)[C@H](N)C[C@H](N)[C@H]3O[C@H]3O[C@H](CO)[C@@H](O)[C@H](O)[C@H]3N)O[C@@H]2CO)[C@H](N)[C@@H](O)[C@@H]1O	10 (≈ 13.1 µM)	3 (≈ 3.94 µM)
NCCO[C@H]1[C@H](O[C@@H]2[C@@H](O)[C@H](N)C[C@H](N)[C@H]2O[C@H]2O[C@H](CO)[C@@H](O)[C@H](O)[C@H]2N)O[C@H](CO)[C@H]1O[C@H]1O[C@@H](CN)[C@@H](O)[C@H](O)[C@H]1N	12 (≈ 18.2 µM)	2 (≈ 3.04 µM)
NCCCNCCO[C@H]1[C@H](O[C@@H]2[C@@H](O)[C@H](N)C[C@H](N)[C@H]2O[C@H]2O[C@H](CO)[C@@H](O)[C@H](O)[C@H]2N)O[C@H](CO)[C@H]1O[C@H]1O[C@@H](CN)[C@@H](O)[C@H](O)[C@H]1N	25 (≈ 34.9 µM)	3 (≈ 4.19 µM)
NC[C@@H]1O[C@H](O[C@H]2[C@@H](OCCc3ccccc3)[C@H](O[C@@H]3[C@@H](O)[C@H](N)C[C@H](N)[C@H]3O[C@H]3O[C@H](CO)[C@@H](O)[C@H](O)[C@H]3N)O[C@@H]2CO)[C@H](N)[C@@H](O)[C@@H]1O	> 50	6 (≈ 8.34 µM)
NC[C@@H]1O[C@H](O[C@H]2[C@@H](OCCNCCc3cc(C(F)(F)F)cc(C(F)(F)F)c3)[C@H](O[C@@H]3[C@@H](O)[C@H](N)C[C@H](N)[C@H]3O[C@H]3O[C@H](CO)[C@@H](O)[C@H](O)[C@H]3N)O[C@@H]2CO)[C@H](N)[C@@H](O)[C@@H]1O	> 10	2.5 (≈ 2.78 µM)
NC[C@@H]1O[C@H](O[C@H]2[C@@H](OCCNC3CCCNC3)[C@H](O[C@@H]3[C@@H](O)[C@H](N)C[C@H](N)[C@H]3O[C@H]3O[C@H](CO)[C@@H](O)[C@H](O)[C@H]3N)O[C@@H]2CO)[C@H](N)[C@@H](O)[C@@H]1O (some centres not stated)	1.5 (≈ 2.02 µM)	3 (≈ 4.04 µM)
COc1cc(CCNCCO[C@H]2[C@H](O[C@@H]3[C@@H](O)[C@H](N)C[C@H](N)[C@H]3O[C@H]3O[C@H](CO)[C@@H](O)[C@H](O)[C@H]3N)O[C@H](CO)[C@H]2O[C@H]2O[C@@H](CN)[C@@H](O)[C@H](O)[C@H]2N)cc(OC)c1	10 (≈ 12.2 µM)	5 (≈ 6.08 µM)
NC[C@@H]1O[C@H](O[C@H]2[C@@H](OCCNCCc3cccnc3)[C@H](O[C@@H]3[C@@H](O)[C@H](N)C[C@H](N)[C@H]3O[C@H]3O[C@H](CO)[C@@H](O)[C@H](O)[C@H]3N)O[C@@H]2CO)[C@H](N)[C@@H](O)[C@@H]1O	12 (≈ 15.7 µM)	< 1.5
NC[C@@H]1O[C@H](O[C@H]2[C@@H](OCCNC3CCNCC3)[C@H](O[C@H]3C(O[C@H]4O[C@H](CO)[C@@H](O)[C@H](O)[C@H]4N)[C@@H](N)C[C@@H](N)[C@@H]3O)O[C@@H]2CO)[C@H](N)[C@@H](O)[C@@H]1O (some centres not stated)	25 (≈ 33.7 µM)	2 (≈ 2.7 µM)
NC[C@@H]1O[C@H](O[C@H]2[C@@H](OCCNCCCc3ccccc3)[C@H](O[C@@H]3[C@@H](O)[C@H](N)C[C@H](N)[C@H]3O[C@H]3O[C@H](CO)[C@@H](O)[C@H](O)[C@H]3N)O[C@@H]2CO)[C@H](N)[C@@H](O)[C@@H]1O	3 (≈ 3.86 µM)	0.6 (≈ 0.772 µM)
NCCO[C@H]1[C@H](O[C@@H]2[C@@H](O)[C@H](N)C[C@H](N)[C@H]2O[C@H]2O[C@H](CO)[C@@H](O)[C@H](O)[C@H]2N)O[C@H](CO)[C@H]1O	6 (≈ 12 µM)	12 (≈ 24.1 µM)
NC[C@@H]1O[C@H](O[C@H]2[C@@H](OCCO)[C@H](O[C@@H]3[C@@H](O)[C@H](N)C[C@H](N)[C@H]3O[C@H]3O[C@H](CO)[C@@H](O)[C@H](O)[C@H]3N)O[C@@H]2CO)[C@H](N)[C@@H](O)[C@@H]1O	12 (≈ 18.2 µM)	12 (≈ 18.2 µM)

— ChEMBL document CHEMBL1139884, “Structure-based design, synthesis, and A-site rRNA cocrystal complexes of functionally novel aminoglycoside antibiotics: C2" ether analogues of paromomycin” (2007)
